Compounds with a hit are over-represented: about 5.7% of the library has one in this group of screens.
Beta cell apopt: inhibitors of cytokine-induced beta cell apoptosis, primary screen, luminescence. INS-1E cytokine-induced death, ATP luminescence, 48 h; percent of positive-control rescue, neutral wells zero. protection from apoptosis, % (no concentration beside the values). 0.8% of 300,000 active. AID 435005, 2010;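 active = Every replicate reaches about 75%, or at least half do and their mean reaches it too, limit read from the data; inconclusive = At least half of replicates reach the limit but their mean does not; inactive = Under half of replicates reach the limit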;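 note: 0% = cytokine-treated negative control wells and 100% = positive control rescue; higher means more ATP so stronger rescue from cytokine killing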
CSC inhib: cancer stem cell viability inhibitors, primary screen, luminescence; cancer stem cell-like cells viability; inhibition, % at 7.5 µM; 1.1% of 300,000 active; in the data active = inhibition above about 75%; inconclusive = no clear call, values can overlap the other calls; tested in HMLE shEcad cells
SKKanGAS inh: S. pyogenes SKKanGAS growth inhibitors in kanamycin, primary screen, streptokinase expression inhibitor project, SKKanGAS strain, BacTiter-Glo luminescence | inhibition, % at 7.5 µM | 6 h | 1.3% of 300,000 active;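 active = mean replicate score, as percent of positive control median, at least 50; inconclusive = mean below 50 but one replicate at or above 50; inactive = mean and every replicate below 50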;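 note: strain carries kanamycin resistance gene driven by streptokinase promoter and grows in 40 µg/ml kanamycin; loss of luminescence reflects streptokinase promoter inhibition or plain growth inhibition; 0% = median of DMSO wells and 100% = positive control at its reference dose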
T cruzi repl: inhibitors of intracellular T. cruzi growth, primary screen, luminescence, NIH3T3 host cells. T. cruzi beta-gal in NIH3T3, 90 h. inhibition, % (concentration not given with the values). 1.4% of 300,000 active. AID 1885, 2009;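 active = mean inhibition across valid replicates above about 55%, limit read from the data; inconclusive = mean below that limit but half or more replicates reach it; inactive = mean below it, under half of replicates reach it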;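 note: signal also drops with host cell toxicity which is not excluded here; 0% = plate median of DMSO wells and 100% = zero luminescence signal; higher percent means less beta-gal luminescence so fewer parasites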
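System: Mouse NIH/3T3 fibroblasts infected with β-gal-expressing T. cruzi Tulahuen C4 | Quantity: NIH/3T3 cells, 5,000 per well | Reagent: 5000 reporter trypomastigotes per well | Dosing: Compound pinned at 50 nL/well, DMSO | Schedule: 3 h host attachment, then at least 90 h co-culture | Detection: GalScreen luminescence, 60 min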
Calb FLC: C. albicans growth inhibition with fluconazole, primary screen, CaCi-2 strain, Alamar Blue fluorescence | C. albicans CaCi-2 (fluconazole-resistant clinical isolate) + fluconazole, 48 h | growth inhibition, % (test concentration not listed) | 0.57% of 300,000 active | AID 1979, 2009;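 active = growth inhibition above about 58% in most replicates, limit read from the data, passing the limit was not always enough; inconclusive = exactly half the replicates above a set limit; inactive = most replicates below a set limit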;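 note: all wells also contain fluconazole at 8 µg/ml as a sub-toxic cotreatment; 0% = median of DMSO wells and 100% = median of geldanamycin control wells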
Mdm2-MdmX inh: inhibitors of human Mdm2-MdmX association, primary screen, cell-based, luminescence, split luciferase, SaOS-2, uHTS | Protein Mdm4 (Homo sapiens) + E3 ubiquitin-protein ligase Mdm2 (Homo sapiens), … | SaOS-2 split-luciferase Mdm2/MdmX complementation | inhibition, % at 8 µM | 3% of 330,000 active | AID 485346, 2010;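 active = inhibition of at least 50% at 8 µM in the primary screen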
* = called active by the depositor; ? = inconclusive; · = not tested or not shown.

SMILES	Beta cell apopt	CSC inhib	SKKanGAS inh	T cruzi repl	Calb FLC	Mdm2-MdmX inh
CCOC(=O)N1CCN(Cc2nc3cc(NC(=O)c4cccs4)ccc3n2CC)CC1	2	9	9	10	-1	22
CN1CCN(c2ccc(Cl)cc2NC(=O)c2cc(=O)[nH]c3ccccc23)CC1	5	-1	·	·	·	25
Cc1occc1C(=O)N/N=C/c1ccc(OCc2ccccc2)cc1	3	3	1	-15	1	-24
Cc1[nH]n(-c2ccccc2)c(=O)c1/C=N/NC(=O)COc1ccccc1[N+](=O)[O-]	76*	13	26	-35	-42	36
Cc1ccc([N+](=O)[O-])c(OCCN2CCc3ccccc3C2)c1	·	11	0	18	-3	-3
CC(=O)Oc1cc2c3c(c1)/C(=C1/SC(=S)NC1=O)C(=O)N3C(C)(C)C=C2C	12	16	82*	1	1	10
CCOc1nc(Nc2ccc([N+](=O)[O-])cc2)nc(NC(C)(C)C)n1	43	15	-7	35	-2	-18
C=CCn1c(SCc2ccccc2Cl)nnc1-c1sc2nc(C)cc(C)c2c1N	2	16	44	63*	-2	22
Cc1ccc(NC(=S)N/N=C/c2c(C)[nH]c3ccccc23)cc1	10	97*	4	36	?	25
CC(C)(C)c1ccc(C(=O)Nc2ccc(F)cc2)s1	-3	28	53*	15	-2	-181
Cc1cccc(OCC(=O)Nc2nc3ccc([N+](=O)[O-])cc3s2)c1	-2	41	2	-6	?	8
Cc1ccc(NNC(=O)C(O)(c2cccc(C(F)(F)F)c2)c2cccc(C(F)(F)F)c2)cc1	3	99*	29	39	69	4
Cc1ccc(-n2c(Cl)c(Cl)nc(Cl)c2=O)cc1	98*	91*	·	·	·	·
c1ccc2sc(NN=C3CCCCCC3)nc2c1	3	20	-65	43	106*	-59
COc1cc2cc(C(=O)N3CCOCC3)cc(-c3ccc(C)cc3)c2cc1OC	101*	-2	-2	32	-6	19
CC1CN(C(=O)CCC(=O)NCc2ccc(Cl)cc2)c2ccccc2O1 (configuration not stated)	-3	-7	0	-7	-5	-17
CCOC(=O)[C@H]1[C@H]2COc3ccc(C)cc3[C@@H]2N2C(=O)c3cc(C)ccc3NC(=O)[C@@]12C	-2	·	·	·	·	16
c1ccc(Nc2cccc3c(Nc4ccccc4)cccc23)cc1	27	39	2	56*	6	27
Cc1ccc(S(=O)(=O)N(C)C)cc1NC(=S)N1CCCCC1CO (configuration not stated)	-7	-1	-3	-14	1	5
CC(C)NC(=O)c1sc2nc3c(c(-c4cccs4)c2c1N)CN(C)CC3	-14	-23	3	56*	-4	6
O=C(COc1ccccc1)NC1C(=O)N2C(C(=O)O)=C(Cl)CSC12 (configuration not stated)	1	-22	102*	-26	-1	-31
O=C(Nc1ccc(C(F)(F)F)cc1)N1CCN(c2ccnc3cc(Cl)ccc23)CC1	11	89*	53*	69*	24	14
C/C(=N\NC(=O)C1CCCC1)c1ccc(Cl)c(Cl)c1	5	10	·	·	112*	-31
N=C1SCC(=O)N1c1ncc(Cc2ccccc2Cl)s1	·	·	-8	6	48	·
CCN1CCN(C(=O)CCNC(=O)Cn2cnc3ccccc3c2=O)CC1	-9	-9	0	-8	5	-19
O=C(O)c1cccc(CN2C(=O)c3ccccc3C2=O)c1	-1	-11	9	-17	6	-8

High-throughput results deposited in PubChem BioAssay by several laboratories.
